Test results as given in ChEMBL document CHEMBL2177084, “Discovery of salermide-related sirtuin inhibitors: binding mode studies and antiproliferative effects in cancer cells including cancer stem cells” (J Med Chem, 2012).
Activity calls are given as the source filed them. The calls are words filed in the database; no cut-off is given here.

Columns and labels:
U-937 [1] = assay: Induction of apoptosis in human U937 cells at 5 uM after 45 hrs by flow cytometry; format: functional, cell-based
In short: (§1)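 Apoptosis was taken as the pre-G1 peak after propidium iodide staining in hypotonic citrate/Triton buffer (30 min, dark) and flow cytometry. Triplicate experiments.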

U-937 [2] = assay: Induction of apoptosis in human U937 cells at 50 uM after 45 hrs by flow cytometry; format: functional, cell-based; in short: as §1
U-937 [3] = assay: Cell cycle arrest in human U937 cells assessed as accumulation at S phase at 25 uM after 40 hrs by flow cytometry; format: functional, cell-based
U-937 [4] = assay: Cell cycle arrest in human U937 cells assessed as accumulation at G1 phase at 25 uM after 40 hrs by flow cytometry; format: functional, cell-based
U-937 [5] = assay: Induction of apoptosis in human U937 cells after 45 hrs by flow cytometry; format: functional; design: concentration or dose not given beside the values; in short: as §1
[6] = target: T1, NAD-dependent protein deacetylase sirtuin-1 (Homo sapiens) (UniProt Q96EB6); assay: (§2) Inhibition of human N-terminal GST-tagged SIRT1 expressed in Escherichia coli using Arg-His- Lys-Lys(Ac) as substrate after 1 hr by Fluor de Lys fluorescence based assay
T1 sequence (whole entry): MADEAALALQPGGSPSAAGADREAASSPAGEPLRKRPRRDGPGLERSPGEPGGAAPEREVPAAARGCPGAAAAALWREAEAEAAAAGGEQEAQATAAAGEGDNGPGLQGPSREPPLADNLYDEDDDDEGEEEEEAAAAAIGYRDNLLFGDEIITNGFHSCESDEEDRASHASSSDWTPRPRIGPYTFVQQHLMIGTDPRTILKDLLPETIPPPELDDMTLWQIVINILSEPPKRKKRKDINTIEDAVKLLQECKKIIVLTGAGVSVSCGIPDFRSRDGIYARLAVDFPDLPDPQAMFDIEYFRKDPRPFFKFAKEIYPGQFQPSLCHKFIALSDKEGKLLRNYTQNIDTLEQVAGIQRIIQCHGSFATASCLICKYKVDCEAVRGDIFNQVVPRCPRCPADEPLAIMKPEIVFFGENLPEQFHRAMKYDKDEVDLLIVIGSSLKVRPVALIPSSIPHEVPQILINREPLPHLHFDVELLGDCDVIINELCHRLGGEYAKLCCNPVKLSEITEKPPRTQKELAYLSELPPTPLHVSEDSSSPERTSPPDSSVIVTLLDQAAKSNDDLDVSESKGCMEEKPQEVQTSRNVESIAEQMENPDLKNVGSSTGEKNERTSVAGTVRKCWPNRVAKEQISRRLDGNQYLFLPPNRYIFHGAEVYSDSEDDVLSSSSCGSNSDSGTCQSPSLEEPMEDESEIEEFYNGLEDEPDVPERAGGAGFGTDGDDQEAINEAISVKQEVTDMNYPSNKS
In short: (§3)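 Recombinant full-length human sirtuin expressed in E. coli was incubated 1 h at 37 °C with p53-derived AMC-conjugated acetyl-peptide (SIRT1: Arg-His-Lys-Lys(Ac); SIRT2: Gln-Pro-Lys-Lys(Ac); […]) and NAD+ ([…]). The reaction was stopped and developed with developer containing 2 mM nicotinamide, and fluorescence read at ex 360/em 460 nm. Compound fluorescence was subtracted using an enzyme-free counter assay. Triplicate.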

[7] = Cytotoxicity against human 30P cells at 50 uM after 72 hrs by celltiter-glo luminescent assay; format: functional
In short: (§4)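 Patient-derived CSC spheroids were dissociated, plated at 2000–3000 viable cells, and held 24 h at 37 °C in 5% CO2. They were then treated 72 h with eight 1:3 serial dilutions (0.023–50 μM), with 0.1% DMSO as control, in triplicate. Viability was read by CellTiter-Glo luminescence relative to DMSO, and CC50 was obtained by 4-parameter logistic fit (mean of three experiments).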

U-937 [8] = assay: Cell cycle arrest in human U937 cells at 25 uM after 40 hrs by flow cytometry; format: functional, cell-based
[9] = Cytotoxicity against human CRO cells at 50 uM after 72 hrs by celltiter-glo luminescent assay; format: functional; in short: as §4
Homo sapiens = species on record: Homo sapiens; assay: (§5) Cytotoxicity against human CRC 1.1 cells at 50 uM after 72 hrs by celltiter-glo luminescent assay; format: functional; in short: as §4
[10] = Cytotoxicity against human 30PT cells at 50 uM after 72 hrs by celltiter-glo luminescent assay; format: functional; in short: as §4
U-937 [11] = assay: Granulocytic differentiation in human U937 cells assessed as increase of CD11c cells at 25 uM after 40 hrs by FACS analysis relative to control; format: functional
In short: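 U937 cells treated 40 h at 25 μM, then stained with PE-conjugated anti-CD11c (PE mouse IgG1 as isotype control) for 30 min at 4 °C in the dark. Cells were washed in PBS and taken up in PBS with 0.25 μg/mL propidium iodide. Differentiation = CD11c-positive cells minus PI-positive dead cells, by FACS.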

MOLT-4 [12] = assay: Antiproliferative activity against human MOLT4 cells at 25 uM after 24 to 72 hrs by MTT assay; format: functional, cell-based
In short: (§6)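 Cells exposed to compound for 24, 48 and 72 h; growth inhibition read by MTT and expressed as percentage antiproliferative activity.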

[13] = Cytotoxicity against human CRC 1.1 cells after 72 hrs by celltiter-glo luminescent assay; format: functional; in short: as §4
[14] = Cytotoxicity against human 30P cells after 72 hrs by celltiter-glo luminescent assay; format: functional; in short: as §4
[15] = target: T2, NAD-dependent protein deacetylase sirtuin-1 (Homo sapiens, UniProt Q96EB6); assay: as §2; in short: as §3
T2 sequence (Q96EB6 whole entry): T1 sequence (whole entry)

MOLT-4 [16] = assay: Antiproliferative activity against human MOLT4 cells at 100 uM after 24 to 72 hrs by MTT assay; format: functional, cell-based; in short: as §6
MOLT-4 [17] = assay: Antiproliferative activity against human MOLT4 cells at 100 uM by MTT assay; format: functional, cell-based; conditions: TDE = time-dependent effect; in short: as §6
[18] = as §5; format: functional; in short: as §4
MOLT-4 [19] = assay: Antiproliferative activity against human MOLT4 cells at 50 uM after 24 to 72 hrs by MTT assay; format: functional, cell-based; in short: as §6
[20] = Cytotoxicity against human CRO cells after 72 hrs by celltiter-glo luminescent assay; format: functional; in short: as §4
RKO [21] = assay: Antiproliferative activity against human RKO cells at 50 uM after 24 to 72 hrs by MTT assay; format: functional, cell-based; in short: as §6
[22] = Cytotoxicity against human 30PT cells after 72 hrs by celltiter-glo luminescent assay; format: functional; in short: as §4
MDA-MB-231 [23] = assay: Antiproliferative activity against human MDA-MB-231 cells at 50 uM after 24 to 72 hrs by MTT assay; format: functional, cell-based; in short: as §6
MDA-MB-231 [24] = assay: Antiproliferative activity against human MDA-MB-231 cells at 25 uM after 24 to 72 hrs by MTT assay; format: functional, cell-based; in short: as §6
RKO [25] = assay: Antiproliferative activity against human RKO cells at 25 uM after 24 to 72 hrs by MTT assay; format: functional, cell-based; in short: as §6
[26] = in the assay text read “after 40 hrs” for “after 45 hrs”
[27] = in the assay text read “40 hrs” for “45 hrs”

Row | SMILES | Activity (U-937 [1]) | Activity (U-937 [2]) | Activity (U-937 [5]; [26]) | Activity (MOLT-4 [12]) | Activity (MOLT-4 [16]) | further results
1 | CC(NS(=O)(=O)c1cccc(/N=C/c2c(O)ccc3ccccc23)c1)c1ccccc1 (configuration not stated) | inactive | Active | – | – | – | Activity (U-937 [3]): Active
2 | CC(C(=O)Nc1ccccc1/N=C/c1c(O)ccc2ccccc12)c1ccccc1 (configuration not stated) | inactive | Active | – | – | – | Activity (U-937 [3]): Active
3 | CC(NC(=O)c1cccc(/N=C/c2c(O)ccc3ccccc23)c1)c1ccccc1 (configuration not stated) | inactive | Active | 47% | – | – | Activity (U-937 [4]): Active; inhibition [6]: Active
4 | NC(=O)C1CCCc2c1[nH]c1ccc(Cl)cc21 (configuration not stated) | – | – | – | – | – | inhibition at 50 µM [7]: 10%; Activity (U-937 [8]): inactive; inhibition at 50 µM [9]: 20%; Activity (U-937 [5]; [27]): inactive; inhibition (Homo sapiens): inactive; inhibition at 50 µM [10]: 20%; Activity (U-937 [11]): inactive
5 | CC(C[S+]([O-])c1cccc(/N=C/c2c(O)ccc3ccccc23)c1)c1ccccc1 (configuration not stated) | inactive | Active | – | Active | Active | CC50 [13]: 23.4 µM; CC50 [14]: 35 µM; IC50 [15]: 40.3 µM
6 | CC(CS(=O)(=O)c1cccc(/N=C/c2c(O)ccc3ccccc23)c1)c1ccccc1 (configuration not stated) | inactive | Active | – | – | – | –
7 | CC(C[S+]([O-])c1ccccc1/N=C/c1c(O)ccc2ccccc12)c1ccccc1 (configuration not stated) | inactive | Active | – | Active | Active | inhibition at 50 µM [7]: 42%; Activity (MOLT-4 [17]): tde; inhibition at 50 µM [9]: 33%; inhibition at 50 µM [18]: 46%; inhibition at 50 µM [10]: 39%
8 | CC(C[S+]([O-])c1ccc(/N=C/c2c(O)ccc3ccccc23)cc1)c1ccccc1 (configuration not stated) | inactive | Active | – | – | Active | Activity (MOLT-4 [17]): tde
9 | CC(NS(=O)(=O)c1ccccc1/N=C/c1c(O)ccc2ccccc12)c1ccccc1 (configuration not stated) | inactive | Active | – | – | Active | inhibition [6]: Active
10 | CC(CSc1ccc(/N=C/c2c(O)ccc3ccccc23)cc1)c1ccccc1 (configuration not stated) | inactive | Active | 90% | – | Active | –
11 | CC(NS(=O)(=O)c1ccc(/N=C/c2c(O)ccc3ccccc23)cc1)c1ccccc1 (configuration not stated) | inactive | Active | – | – | Active | –
12 | CC(CSc1cccc(/N=C/c2c(O)ccc3ccccc23)c1)c1ccccc1 (configuration not stated) | inactive | Active | – | Active | – | Activity (MOLT-4 [19]): Active; CC50 [13]: 20 µM; CC50 [14]: 15.5 µM; CC50 [20]: 14.5 µM; Activity (RKO [21]): Active; CC50 [22]: 15.6 µM; Activity (MDA-MB-231 [23]): Active
13 | CC(CS(=O)(=O)c1ccc(/N=C/c2c(O)ccc3ccccc23)cc1)c1ccccc1 (configuration not stated) | inactive | Active | – | – | Active | Activity (U-937 [4]): Active; CC50 [13]: 34 µM; CC50 [14]: 30.2 µM; inhibition [6]: Active
14 | CC(C(=O)Nc1cccc(/N=C/c2c(O)ccc3ccccc23)c1)c1ccccc1 (configuration not stated) [SALERMIDE] | inactive | Active | 70% | Active | Active | Activity (MOLT-4 [19]): Active; Activity (MOLT-4 [17]): tde; Activity (MDA-MB-231 [24]): Active; Activity (U-937 [4]): Active; CC50 [13]: 9.7 µM; CC50 [14]: 41 µM; CC50 [20]: 6.7 µM; Activity (RKO [21]): Active; CC50 [22]: 36.5 µM; Activity (MDA-MB-231 [23]): Active; Activity (RKO [25]): Active
15 | CC(CSc1ccccc1/N=C/c1c(O)ccc2ccccc12)c1ccccc1 (configuration not stated) | inactive | Active | – | Active | – | –
16 | N#C/C(=C\c1ccc(-c2cc(Cl)ccc2Cl)o1)C(=O)Nc1cccc2ncccc12 | – | – | – | – | – | Activity (U-937 [8]): inactive; inhibition at 50 µM [9]: 50%; Activity (U-937 [5]; [27]): inactive; CC50 [22]: 9.6 µM; inhibition at 50 µM [18]: 50%; Activity (U-937 [11]): inactive
17 | CC(NC(=O)c1ccc(/N=C/c2c(O)ccc3ccccc23)cc1)c1ccccc1 (configuration not stated) | inactive | Active | 47% | Active | Active | Activity (MOLT-4 [17]): tde; Activity (U-937 [4]): Active; inhibition [6]: Active
18 | CC(C(=O)Nc1ccc(/N=C/c2c(O)ccc3ccccc23)cc1)c1ccccc1 (configuration not stated) | inactive | Active | 70% | – | Active | Activity (MOLT-4 [17]): tde; Activity (U-937 [4]): Active; IC50 [15]: 40.9 µM
19 | CC(NC(=O)c1ccccc1/N=C/c1c(O)ccc2ccccc12)c1ccccc1 (configuration not stated) [SIRTINOL] | inactive | Active | 47% | – | – | inhibition [6]: Active
